Reference: ChEMBL document CHEMBL3871266, “Synthesis and cytotoxic activity of novel A-ring cleaved ursolic acid derivatives in human non-small cell lung cancer cells” (Eur J Med Chem, 2016)
Active and inactive are the calls of the source. No cut-off for these calls is given here.

What was measured:
[1] = Cytotoxicity against human NCI-H460 cells expressing CTR5 gene assessed as reduction in cell viability measured after 72 hrs by CellTiter-Blue cell viability assay; assay type: functional, cell-based; conditions: Homo sapiens, NCI-H460, 72 h; read-out: IC50
Outline: (§1)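 Monolayer cultures in RPMI-1640 with 10% FBS at 37°C, seeded at 850 (H460 CTR5), 660 (H460 LKB1+/+) or 1780 (H322) cells/well so that the end point reaches 70–80% confluence. Treated 72h; vehicle 0.15% DMSO. CellTiter-Blue added until colour change (50–60, 80–90 or 100–120 min respectively), fluorescence read at 590 nm. IC50 by nonlinear regression; three independent experiments.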

[2] = Cytotoxicity against human LKB1-positive NCI-H460 cells assessed as reduction in cell viability measured after 72 hrs by CellTiter-Blue cell viability assay; assay type: functional, cell-based; conditions: Homo sapiens, NCI-H460, 72 h; read-out: IC50; outline: as §1
[3] = Cytotoxicity against human NCI-H460 spheroids expressing CTR5 gene assessed as reduction in cell viability measured after 96 hrs by CellTiter-Glo luminescence viability assay; assay type: functional, cell-based; conditions: NCI-H460, 96 h
Outline: (§2)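 Spheroids grown in round-bottom ultralow-attachment wells, 495 (H460 CTR5) or 650 (H322) cells/well. Drug exposure 96h with DMSO vehicle. CellTiter-Glo added, shaken 20 min, left 10 min, then luminescence read. IC50 by nonlinear regression; three independent experiments.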

[4] = Cytotoxicity against human NCI-H322 spheroids assessed as reduction in cell viability measured after 96 hrs by CellTiter-Glo luminescence viability assay; assay type: functional; conditions: NCI-H322, 96 h; outline: as §2
NCI-H460 [5] = assay: Induction of apoptosis in human NCI-H460 cells expressing CTR5 gene assessed as late apoptotic cells at 5 uM measured after 72 hrs by Annexin V-Cy5/propidium iodide staining-based flow cytometry (reference value: 3.2%); assay type: functional
NCI-H460 [6] = assay: Induction of apoptosis in human NCI-H460 cells expressing CTR5 gene assessed as necrotic cells at 5 uM measured after 72 hrs by Annexin V-Cy5/propidium iodide staining-based flow cytometry (reference value: 2.1%); assay type: functional
NCI-H460 [7] = assay: Induction of apoptosis in human NCI-H460 cells expressing CTR5 gene assessed as increase in cleavage of procaspase7 at 3 to 5.5 uM measured after 24 hrs by Western blot analysis; assay type: functional, cell-based
Outline: (§3)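 Cells were seeded at 3×10^5 (H460) or 4.2×10^5 (H322) per dish and treated 24h later with DMSO or a concentration series for 24h. Lysed in cold RIPA with phosphatase and protease inhibitors, then sonicated. 30 μg protein run on Bis-Tris gels and transferred to nitrocellulose or PVDF. Detection used infrared secondary antibodies on an Odyssey imager. Signal normalized to β-actin or GAPDH and to DMSO control; three independent experiments.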

NCI-H460 [8] = assay: Induction of apoptosis in human NCI-H460 cells expressing CTR5 gene assessed as decrease in procaspase3 level at 4.5 uM measured after 24 hrs by Western blot analysis; assay type: functional; set-up: scale not given: the % may be the effect or the level left; outline: as §3
NCI-H322 [9] = assay: Induction of apoptosis in human NCI-H322 cells assessed as increase in cleaved PARP level at 3 to 5.5 uM measured after 24 hrs by Western blot analysis; assay type: functional, cell-based; outline: as §3
NCI-H322 [10] = assay: Induction of apoptosis in human NCI-H322 cells assessed as increase in cleaved caspase7 level at 3 to 5.5 uM measured after 24 hrs by Western blot analysis; assay type: functional, cell-based; outline: as §3
NCI-H460 [11] = assay: Induction of apoptosis in human NCI-H460 cells expressing CTR5 gene assessed as downregulation of Bcl2 expression at 3 to 5.5 uM measured after 24 hrs by Western blot analysis; assay type: functional, cell-based; outline: as §3
[12] = Downregulation of Mcl1 long isoform protein expression in human NCI-H460 cells expressing CTR5 gene at 3 to 4.5 uM measured after 24 hrs by Western blot analysis; assay type: functional, cell-based; outline: as §3
NCI-H460 [13] = assay: Induction of apoptosis in human NCI-H460 cells expressing CTR5 gene assessed as viable cells at 20 uM measured after 72 hrs by Annexin V-Cy5/propidium iodide staining-based flow cytometry (reference value: 94.6%); assay type: functional; conditions: NCI-H460, 72 h, read-out: Activity
NCI-H460 [14] = assay: Induction of apoptosis in human NCI-H460 cells expressing CTR5 gene assessed as early apoptotic cells at 20 uM measured after 72 hrs by Annexin V-Cy5/propidium iodide staining-based flow cytometry (reference value: 1.8%); assay type: functional
NCI-H460 [15] = assay: Induction of apoptosis in human NCI-H460 cells expressing CTR5 gene assessed as necrotic cells at 20 uM measured after 72 hrs by Annexin V-Cy5/propidium iodide staining-based flow cytometry (reference value: 0.9%); assay type: functional
NCI-H460 [16] = assay: Induction of apoptosis in human NCI-H460 cells expressing CTR5 gene assessed as viable cells at 4 uM measured after 72 hrs by Annexin V-Cy5/propidium iodide staining-based flow cytometry (reference value: 94.6%); assay type: functional; conditions: NCI-H460, 72 h, read-out: Activity
NCI-H460 [17] = assay: Induction of apoptosis in human NCI-H460 cells expressing CTR5 gene assessed as early apoptotic cells at 4 uM measured after 72 hrs in presence of autophagy inhibitor chloroquine by Annexin V-Cy5/propidium iodide staining-based flow cytometry (reference value: 1.8%); assay type: functional
NCI-H460 [18] = assay: Induction of apoptosis in human NCI-H460 cells expressing CTR5 gene assessed as necrotic cells at 4 uM measured after 72 hrs in presence of autophagy inhibitor chloroquine by Annexin V-Cy5/propidium iodide staining-based flow cytometry (reference value: 0.9%); assay type: functional
NCI-H460 [19] = assay: Decrease in mTOR level in human NCI-H460 cells expressing CTR5 gene at 3 to 5.5 uM measured after 24 hrs by Western blot analysis; assay type: functional, cell-based; outline: as §3
NCI-H460 [20] = assay: Increase in lipidation of LC3A/B1 to LC3A/B2 in human NCI-H460 cells expressing CTR5 gene measured after 24 hrs by Western blot analysis; assay type: functional, cell-based; outline: as §3
NCI-H322 [21] = assay: Increase in lipidation of LC3A/B1 to LC3A/B2 in human NCI-H322 cells measured after 24 hrs by Western blot analysis; assay type: functional, cell-based; outline: as §3
[22] = Downregulation of p62 level in human NCI-H460 cells expressing CTR5 gene at 3 to 5.5 uM measured after 24 hrs by Western blot analysis; assay type: functional, cell-based; outline: as §3
[23] = Upregulation of Beclin1 level in human NCI-H460 cells expressing CTR5 gene at 3.5 uM measured after 24 hrs by reverse-phase protein array method relative to control; assay type: functional, cell-based
[24] = Upregulation of LC3-2 level in human NCI-H460 cells expressing CTR5 gene at 3.5 uM measured after 24 hrs by reverse-phase protein array method relative to control; assay type: functional, cell-based
[25] = Upregulation of Atg7 level in human NCI-H460 cells expressing CTR5 gene at 3.5 uM measured after 24 hrs by reverse-phase protein array method relative to control; assay type: functional, cell-based
[26] = target: Serine/threonine-protein kinase mTOR (Homo sapiens) (UniProt P42345); assay: Inhibition of mTOR in human NCI-H460 cells expressing CTR5 gene assessed as decrease in S6 phosphorylation at S235/236 site by reverse-phase protein array method relative to control; assay type: cell-based
[27] = target: Serine/threonine-protein kinase mTOR (Homo sapiens) (UniProt P42345); assay: Inhibition of mTOR in human NCI-H460 cells expressing CTR5 gene assessed as decrease in S6 phosphorylation at S240/44 site by reverse-phase protein array method relative to control; assay type: cell-based
NCI-H460 [28] = assay: Induction of autophagy in human NCI-H460 cells expressing CTR5 gene measured after 24 hrs by microarray method; assay type: functional, cell-based

inhibition [26]: 11.7% | inhibition [27]: 8.4%
SMILES: C=C(C)[C@@H]1CC[C@]2(C)[C@H](C[C@@H](F)C34OC(=O)[C@@]5(CC[C@@H](C)[C@H](C)[C@@H]35)CC[C@]42C)[C@@]1(C)CCC(=O)NCCC
IC50 [1]: 2.6 µM | IC50 [2]: 4.4 µM | IC50 [3]: 5.5 µM | IC50 [4]: 10 µM | Activity (NCI-H460 [5]): 29.1% | Activity (NCI-H460 [6]): 5% | Activity (NCI-H460 [7]): Active | Activity (NCI-H460 [8]): 29% | Activity (NCI-H322 [9]): Active | Activity (NCI-H322 [10]): Active | Activity (NCI-H460 [11]): Dose-dependent effect | Activity [12]: Dose-dependent effect | viability at 20 µM (NCI-H460 [13]): 94.3% | Activity (NCI-H460 [14]): 2.8% | Activity (NCI-H460 [15]): 0.9% | viability at 4 µM (NCI-H460 [16]): 77.4% | Activity (NCI-H460 [17]): 7.6% | Activity (NCI-H460 [18]): 3.6% | Activity (NCI-H460 [19]): Active | Activity (NCI-H460 [20]): Dose-dependent effect | Activity (NCI-H322 [21]): Dose-dependent effect | Activity [22]: Active | Activity [23]: 5.6% | Activity [24]: 10.7% | Activity [25]: 4.5% | Activity (NCI-H460 [28]): Active
